Legend:
[1] = target: Sigma non-opioid intracellular receptor 1 (Cavia porcellus, UniProt Q60492); test: Displacement of [3H]-pentazocine from sigma 1 receptor in guinea pig brain after 30 mins by radioligand binding assay
[2] = Selectivity ratio of Ki for sigma 1 receptor in guinea pig brain to Ki for sigma 2 receptor in rat liver membrane; assay type: cell membranes
[3] = Lipophilicity, log D of the compound at pH 7.4; assay type: physicochemical; conditions: buffer
Summary of the method: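 LogD calculated for compounds at pH 7.4.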

[4] = Displacement of [3H]-DTG from sigma 2 receptor in rat liver membrane after 30 mins by radioligand binding assay; assay type: cell membranes
Summary of the method: (§1)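 […] (30 Ci/mmol) radioligand binding per Matsumoto et al. IC50 taken from six to nine drug concentrations, in two or three experiments with duplicate samples. Ki obtained by non-linear curve fitting. Tested as hydrochloride salts.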

[5] = Inhibition of P-gp in dog MDCK-MDR1 cells by calcein-AM assay; assay type: cell-based, Canis lupus familiaris
Summary of the method: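 MDCK-MDR1 cells overexpressing P-gp, grown in DMEM high glucose with 10% FBS and 2 mM glutamine at 37 °C under 5% CO2. Seeded at 50,000 cells/well and left overnight to confluence. Compound added for 30 min at 37 °C, then calcein-AM (final 2.5 µM in PBS) for 30 min. Wells washed with ice-cold PBS. Fluorescence read at 485/535 nm. EC50 from % increase over untreated basal versus log dose.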

Rattus norvegicus = species: Rattus norvegicus; test: Displacement of [3H]-DTG from sigma 2 receptor in rat liver membrane at […] after 30 mins by radioligand binding assay; assay type: cell membranes; summary of the method: as §1

Sigma non-opioid intracellular receptor 1, sequence (Q60492 whole entry): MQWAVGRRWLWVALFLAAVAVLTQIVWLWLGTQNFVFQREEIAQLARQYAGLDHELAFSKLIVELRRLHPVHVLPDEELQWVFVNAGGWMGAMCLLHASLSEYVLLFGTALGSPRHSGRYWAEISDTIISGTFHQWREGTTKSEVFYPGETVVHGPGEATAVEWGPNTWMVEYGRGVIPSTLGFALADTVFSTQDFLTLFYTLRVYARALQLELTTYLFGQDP

SMILES	Ki [1]	Ratio Ki [2]	logD [3]	Ki [4]	EC50 [5]	Activity (Rattus norvegicus)
COc1cc2c(cc1OC)CN(CCCNC(=O)c1cc(Br)cc(OC)c1OC)CC2	4400 nM	341	3.22	12.9 nM	2500 nM	–
COc1cccc2c1CCCC2CCCN1CCN(C2CCCCC2)CC1 (stereo not drawn)	–	–	3.75	0.68 nM	3000 nM	–
COc1cc2c(cc1OC)CN(CCCNC(=O)c1cc(C)ccc1OC)CC2	534 nM	203	2.7	2.63 nM	5300 nM	–
COc1cc2c(cc1OC)CN(CCCC1CCCc3c(OC)cccc31)CC2 (stereo not drawn)	151 nM	–	4.33	–	1100 nM	96%
O=C1c2ccccc2CCN1CCCN1CCN(C2CCCCC2)CC1	24.7 nM	1	1.49	26.6 nM	20000 nM	–
COc1cc(Br)cc(C(=O)NCCCN2CCN(C3CCCCC3)CC2)c1OC	25.8 nM	1.2	2.43	21.2 nM	2700 nM	–
COc1ccc(C)cc1C(=O)NCCCN1CCN(C2CCCCC2)CC1	45.5 nM	1.7	1.94	26.1 nM	8600 nM	–
COc1cccc2c1CCCC2C(=O)NCCCN1CCN(C2CCCCC2)CC1 (stereo not drawn)	35.1 nM	2	2.46	16.5 nM	8600 nM	–
COc1cc2c(cc1OC)CN(CCCN1CCc3ccccc3C1=O)CC2	709 nM	147	2.25	4.84 nM	12000 nM	–
COc1cc2c(cc1OC)CN(CCCNC(=O)C1CCCc3c(OC)cccc31)CC2 (stereo not drawn)	146 nM	7	3.21	21.1 nM	2700 nM	–
COc1cc2c(cc1OC)CN(CCCCNC(=O)c1cc(C)ccc1OC)CC2	2150 nM	247	2.83	8.68 nM	1600 nM	–
COc1cc(Br)c(C(=O)NCCCN2CCc3cc(OC)c(OC)cc3C2)cc1OC	2570 nM	50	2.89	50.9 nM	45000 nM	–
Cc1ccccc1NC(=N)Nc1ccccc1C [DITOLYLGUANIDINE]	–	–	–	26.3 nM	–	–
COc1cc(Br)c(C(=O)NCCCN2CCN(C3CCCCC3)CC2)cc1OC	268 nM	0.6	2.11	467 nM	45000 nM	–
